Screening data: PubChem, The Scripps Research Institute Molecular Screening Center
HCV core dimer: blocks dimerization of HCV core protein | TR-FRET GST/Flag-core106 dimerization, 1536-well | actives 0.33% (n = 300,000) | inhibition, % at 5 µM;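 active means inhibition above the mean of all tested compounds plus 3 SD, set per screening campaign, cut at about 45% in these data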
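assay system = GST-tagged and Flag-tagged HCV core protein residues 1-106 | controls = unlabelled core106 and no-GST-core106 wells | incubation = compound-protein-antibody incubation 4 h at 22.5 °C | probe or stimulus = Eu donor and XL665 acceptor anti-tag antibodies | read-out = % inhibition based on acceptor/donor emission ratio | signal = TR-FRET 671 and 617 nm emission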
EBNA-1 inhibitor: blocks EBNA-1 binding to DNA; EBNA-1 DNA binding, fluorescence polarization; inhibition, % at 14.8 µM; actives 0.34% (n = 300,000); in the data active means inhibition above about 28%
ZTA DNA inh: counter-screen for EBNA-1 inhibitors: inhibitors of Epstein-Barr virus ZTA; inhibition, % at 11 µM; ZTA-DNA binding, fluorescence polarization; actives 0.15% (n = 320,000); in the data active means inhibition above about 33%
PP1 inh: PP1-alpha (human) inhibition in PP5 counter-screen; purified PP1alpha, OMFP fluorescence; AID 2235; P62136; actives 0.9% (n = 320,000); inhibition, % at 6.7 µM;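 active means inhibition above the mean inhibition of all tested compounds plus 3 SD, computed separately for each screening campaign, cut at about 15% in these data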
HCV NS3 hel inh: HCV NS3 helicase inhibition; inhibition, % at 10.9 µM; AID 1800; NS3 helicase DNA unwinding, Cy5 molecular beacon fluorescence; actives 0.56% (n = 290,000);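 active means inhibition above the mean of all tested compounds plus 3 SD, set per campaign, cut at about 35% in these data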;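 further: 0% = DMSO wells and 100% = thioflavine S control wells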
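Compound dosing – single dose, 10.9 µM nominal final, DMSO 0.8% final · System – NS3 helicase fragment of HCV · Buffer or medium – MOPS pH 6.5, MgCl2, DTT, Tween20, BSA · Signal – Cy5 beacon fluorescence read at start and 1 h · Also added – annealed dual-labelled DNA beacon duplex, ATP-started · Schedule – 1 h at 25 °C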
PP1 confirm: human PP1 phosphatase inhibition, confirmation | shares compounds with PP1 inh | purified PP1alpha, OMFP substrate fluorescence | inhibition, % at 6.7 µM | actives 52% (n = 1,900) | AID 2358;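 active means mean PP1 inhibition above a set limit taken from the earlier primary screen, cut at about 15% in these data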
PP5 counter: inhibits human PP5 phosphatase in PP1 counter-screen. shares compounds with PP1 inh. purified PP5c, OMFP fluorescence. inhibition, % at 6.7 µM. actives 4% (n = 1,900). AID 2360;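 active means mean PP5 inhibition over triplicate wells above about 9.5% taken from the earlier PP1 screen, limit read from the data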
Target sequence (P53041 whole entry, looked up): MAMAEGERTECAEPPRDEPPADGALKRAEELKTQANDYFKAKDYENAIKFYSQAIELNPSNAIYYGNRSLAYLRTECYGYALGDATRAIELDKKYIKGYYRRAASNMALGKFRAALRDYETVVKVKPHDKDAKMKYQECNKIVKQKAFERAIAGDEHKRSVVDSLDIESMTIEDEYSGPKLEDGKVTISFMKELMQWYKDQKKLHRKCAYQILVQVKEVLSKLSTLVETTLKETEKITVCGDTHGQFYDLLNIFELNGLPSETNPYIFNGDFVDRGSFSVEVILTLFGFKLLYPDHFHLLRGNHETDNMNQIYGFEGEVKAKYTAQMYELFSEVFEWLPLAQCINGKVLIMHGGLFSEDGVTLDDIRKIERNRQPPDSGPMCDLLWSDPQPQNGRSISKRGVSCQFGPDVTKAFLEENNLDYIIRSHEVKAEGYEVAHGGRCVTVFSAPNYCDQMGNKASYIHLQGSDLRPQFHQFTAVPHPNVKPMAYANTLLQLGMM
* hit, by the source's call; · = no result shown. Compounds with a hit are over-represented: about 1.9% of the library has one in this group of screens.

SMILES	HCV core dimer	EBNA-1 inhibitor	ZTA DNA inh	PP1 inh	HCV NS3 hel inh	PP1 confirm	PP5 counter
Cc1ccc(Nc2c(-c3ccccn3)nc3ccc(C)cn23)cc1	-3.5	-16.6	-7.8	71.1*	-24.0	41.5*	1.0
CCCc1cc(C(=O)N2CCCC(N3CCN(c4ccccc4F)CC3)C2)n(C)n1 (stereo not given)	-6.2	7.5	-7.5	-0.7	9.1	·	·
Cc1ccc(C)c(OCCn2cc(/C=C(/C#N)C(=O)NCC3CCCO3)c3ccccc32)c1 (stereo not given)	7.9	10.2	18.1	52.8*	1.8	1.6	-2.5
COc1cc(OC)cc(-c2nnc(SCc3ccc(C(=O)O)cc3)o2)c1	16.9	-0.7	2.9	-0.9	-12.8	·	·
CCn1cc(C(=O)O)c(=O)c2cc(F)c(N3CCN(S(=O)(=O)c4ccc(Br)cc4)CC3)cc21	15.2	3.5	13.0	19.1*	4.4	41.2*	-0.6
CCN(CC)S(=O)(=O)c1ccc(N2CCCC2)c(NC(=O)CN2C(=O)NC3(CCCC3)C2=O)c1	9.4	8.7	21.4	20.8*	·	0.5	-5.3
CCOc1ccc(S(=O)(=O)NCCCN2CCOCC2)cc1	-7.9	3.1	17.1	22.7*	2.7	-4.4	-6.7
NC(N)=N/N=C/c1ccc(OCc2ccccc2)c(OCc2ccccc2)c1	0.4	-9.3	-12.4	35.4*	-62.3	35.2*	3.1
C=CCOC(=O)C(=O)/C=C/c1csc2ccccc12	16.3	14.4	4.9	8.7	19.9	·	·
O=C(Nc1ncn[nH]1)c1cc(S(=O)(=O)Nc2ccc(Cl)cc2)ccc1Cl	-1.0	-2.8	2.1	3.1	-5.3	·	·
COc1ccc([C@H]2Oc3cc(O)cc(O)c3C(=O)C2[C@@H]2C(=O)c3c(O)cc(O)cc3O[C@@H]2c2ccc(OC)cc2)cc1 (stereo not given in full)	16.4	9.1	2.4	24.7*	·	8.4	4.3
CCc1ccc(N=C2NC(=O)/C(=C/c3ccc(OCC(=O)O)cc3)S2)cc1	-10.2	12.8	-1.4	39.2*	35.6	3.4	-1.1
CC1(O)C(=O)C=C2C=C(c3ccc(C#N)cc3)OC=C2C1=O (stereo not given)	55.0*	2.0	-3.9	35.5*	·	21.4*	-3.3
CCc1ccccc1NC(=O)CN(C)S(=O)(=O)c1ccc(-c2ccc(=O)[nH]n2)s1	11.9	5.1	14.3	-0.4	7.9	·	·
COc1ccc(C2=NO[C@@H]3[C@@H]4C[C@@H]([C@H]5C(=O)N(C)C(=O)[C@@H]45)[C@H]23)c(OC)c1	-0.2	-2.6	-8.7	0.8	-6.9	·	·
CN(C)/C=C/c1onc(-c2c(Cl)cccc2Cl)c1C#N	0.5	5.5	6.8	35.5*	27.7	0.8	1.0
O=C(NNC(=O)C1CCN(C(=O)Nc2ccccc2)CC1)c1ccc([N+](=O)[O-])cc1	·	·	-0.9	-1.7	·	·	·
CC(C)C[C@H](NC(=O)c1[nH]cnc1C(=O)N[C@@H](C)c1ccccc1)C(=O)OCc1ccccc1	7.5	1.2	7.7	18.3*	·	14.8	5.0
COc1cc([N+](=O)[O-])cc(/C=N\NC(=O)C2COc3ccccc3O2)c1O (stereo not given)	-21.4	4.3	8.0	32.3*	10.8	25.9*	-3.0
CCCCCc1c2c(cc(O)c1C(=O)O)OC(=O)c1c(cc(OC)cc1C(=O)CCCC)O2	8.2	4.8	11.4	24.8*	5.7	27.6*	1.6
CC(C)c1ccc(NC(=O)Nc2cc3sccc3n2C)cc1	46.7*	-6.1	-14.8	17.9*	22.6	2.4	-6.0
CSc1ccccc1NC(=O)CSc1nnc(COc2ccccc2)o1	-1.2	3.0	-3.4	2.2	-5.5	·	·
CCc1nnc(NC(=O)CN2CCN(c3cccc(OC)c3)CC2)s1	-6.4	0.1	2.1	33.6*	-4.9	-4.3	-4.4
CCCCCCCCCCOC(=O)Cn1c(COc2ccc(Cl)cc2)[n+](C)c2ccccc21	-2.2	-4.4	25.9	47.5*	-50.3	21.5*	2.4
N=C1/C(=C/c2ccc(-c3cccc(C(=O)O)c3)o2)C(=O)N=C2SC=C(c3ccccc3)N12	13.2	59.8*	34.8*	71.7*	21.3	44.2*	-3.3
SMILES	HCV core dimer	EBNA-1 inhibitor	ZTA DNA inh	PP1 inh	HCV NS3 hel inh	PP1 confirm	PP5 counter
O=C1C(=O)N(c2cccc(Cl)c2)C(c2ccccc2[N+](=O)[O-])/C1=C(\O)c1ccccc1 (stereo not given)	8.2	0.0	10.0	-183.7	3.5	2.1	-1.6
COc1ccc(-c2c[n+]3c4n2CCCCC4=C(c2ccc(Br)cc2)C3)cc1	11.8	-2.1	-0.7	33.0*	-82.9	-10.7	-1.3
O=c1c2ccccc2nc(/C=C/c2cccnc2)n1Cc1ccccc1	·	·	·	·	14.1	·	·
COc1ccc(-n2c(Cn3c(=O)sc4ccccc43)nnc2SCC(=O)N2CCCC2)cc1	5.5	-0.7	-5.2	37.6*	-3.4	-5.1	-6.1
O=C(NNC(=S)Nc1ccc(Cl)c(Cl)c1)c1ccccn1	-0.4	-0.1	1.0	20.8*	10.4	24.1*	0.7
COc1cccc(CN(C)C(=O)c2ccccc2SCC(=O)N2CCCC2)c1	-1.4	-2.9	-5.5	1.6	·	·	·
Oc1c(C(Nc2ccccn2)c2cccnc2)cc(Cl)c2cccnc12 (stereo not given)	-2.8	9.7	3.9	21.8*	-34.8	18.9*	-3.2
CC(Oc1ccc(Br)cc1)C(=O)NC1CCN(Cc2ccccc2)CC1 (stereo not given)	1.5	-1.8	-5.2	-3.9	·	·	·
COc1cccc(/C=N/NC(=O)C(=O)N2CCCC2)c1O	-1.3	15.6	13.3	-1.9	12.0	·	·
Cc1ccc(C(=O)NCCCN2CCOCC2)cc1Cl	1.9	-22.6	1.6	18.0*	25.3	-4.5	-3.6
NNC(=O)c1ccc(CN2C(=O)c3cccc4cccc2c34)cc1	9.3	4.5	8.4	9.5	9.8	·	·
C/C(=N\NC(=O)COc1ccc(C)cc1Br)c1cc([N+](=O)[O-])cs1	8.3	-2.3	5.7	22.0*	2.3	23.5*	1.5
COc1ccccc1C(=O)NCCC(=O)NCCCSc1ccccc1	-3.2	-6.8	-1.3	-3.4	·	·	·
OC(CNCC1CCCO1)Cn1c2ccc(Cl)cc2c2cc(Cl)ccc21 (stereo not given)	-16.9	-12.4	6.7	10.6	-96.2	·	·
Cc1ccccc1N1CC(C(=O)Nc2ccncc2)CC1=O (stereo not given)	-3.8	-3.3	-1.4	-5.7	·	·	·
O=c1[nH]c(C2CCCN(S(=O)(=O)c3cccc(Cl)c3)C2)nc2c1nnn2Cc1ccc2c(c1)OCCO2 (stereo not given)	27.0	12.3	8.0	23.7*	-3.6	10.8	0.6
NC(=S)N/N=C/c1ccccc1	-3.9	-1.4	-2.6	3.1	5.2	·	·
